The record followed here is ChEMBL document CHEMBL1122142, “Synthesis and antiinflammatory activity of hexahydrothiopyrano[4,3-c]pyrazoles and related analogues” (J Med Chem, 1982).

Data set [1] concerns Cavia porcellus. Put plainly: Tested in delayed hypersensitivity skin reaction (DHSR) after subcutaneous administration, activity reported as percent inhibition of erythema/induration of lesion; 2/0. The data set is classed as functional.
For data set [2], the system named is Mus musculus. The data set is described as follows: Mouse active Arthus (MAA) reaction activity was determined for an ip dose of 150 mg/kg in mouse; 31-40%. Type of data set: functional. Particulars: route intraperitoneal.
Data set [3] concerns Mus musculus. Put plainly: The compound was evaluated for the mouse active Arthus (MAA) reaction activity for an ip dose of 150 mg/kg in mouse. The data set is classed as functional. Particulars: route intraperitoneal. The gist of the method:
(§1)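 CD-1 mice were sensitized ip with a 1:1 Freund's complete adjuvant emulsion containing BSA in saline, 5 weeks before challenge. Compound was suspended in 1% Na CMC in pyrogen-free saline and given as one ip or oral dose 1 h before skin challenge with BSA. Screening doses were 150 mg/kg ip and 300 mg/kg po, with some at 75 or 50 mg/kg ip. Lesions were excised 3.5 h after challenge and weighed against controls.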

The test system of data set [4] is Cavia porcellus. Put plainly: Tested in delayed hypersensitivity skin reaction (DHSR) after subcutaneous administration, activity reported as percent inhibition of erythema/induration of lesion; 6/12. Type of data set: functional. Put shortly: (§2)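 Male Hartley guinea pigs were sensitized with Mycobacterium tuberculosis in Freund's incomplete adjuvant, injected into each hind footpad and subcutaneously at the neck. After 3 weeks, 1.2 μg PPD was given intradermally. Compound in sesame oil was given sc, 3 animals per group, 30 min before and 5 h after PPD; screening dose 50 mg/kg.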

The subject of data set [5] is Mus musculus. Put plainly: Inhibition of Mouse Active Arthus reaction following 150 mg/Kg i.p.; 41-60% inhibition. Type of data set: functional. Particulars: Mus musculus, ip.
Data set [6] concerns Cavia porcellus. The data set is described as follows: Tested in delayed hypersensitivity skin reaction (DHSR) after subcutaneous administration, activity reported as percent inhibition of erythema/induration of lesion; 8/21. The data set is classed as functional. Put shortly:
as §2

In data set [7] the test system is Cavia porcellus. Put plainly: The compound was evaluated for the delayed hypersensitivity skin reaction (DHSR) activity after subcutaneous administration; 15/21.
In data set [8] the test system is Mus musculus. The data set is described as follows: The compound was evaluated for the mouse active Arthus (MAA) reaction activity for an ip dose of 150 mg/kg in mouse; 31-40%. Particulars: route intraperitoneal. Type of data set: functional. The gist of the method:
as §1

The test system of data set [9] is Cavia porcellus. Put plainly: Tested in delayed hypersensitivity skin reaction (DHSR) after subcutaneous administration, activity reported as percent inhibition of erythema/induration of lesion; 10/0. The data set is classed as functional.
The test system of data set [10] is Cavia porcellus. Put plainly: Tested in delayed hypersensitivity skin reaction (DHSR) after subcutaneous administration, activity reported as percent inhibition of erythema/induration of lesion; 13/52. The data set is classed as functional.
The test system of data set [11] is Rattus norvegicus. Put plainly: Carrageenan-induced edema was determined after intraperitoneal administration. The data set is classed as functional. Particulars: ip, read-out: ID50 (the source's name). The gist of the method: (§3)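 Adult male Sprague-Dawley (CD) rats, 160–200 g. Single dose in 1% CMC given 2 h before footpad injection of 0.05 mL 1% carrageenin in pyrogen-free saline. Paws removed and weighed at 3 h, with the contralateral paw as control. ID50 is the dose giving 50% edema inhibition.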

A short description of data set [12]: Therapeutic ratio was determined for intraperitoneal administration. The data set is classed as ADME. Particulars: ip; read-out: TR.
Data set [13] has as its system Rattus norvegicus. Put plainly: Adjuvant-induced arthritis was determined for a dose of 75 mg/kg oral administration; 1/0. The data set is classed as functional. The gist of the method:
(§4)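 Male Lewis rats; day 0, 0.50 mg desiccated Mycobacterium butyricum in 0.10 mL light mineral oil into left plantar paw. Compound dissolved or suspended in 1% CMC, dosed daily for 21 days starting the day before adjuvant. On day 21, injected and noninjected hind paws weighed. Values are percent inhibition, local (injected paw)/systemic (noninjected paw).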

In data set [14] the test system is Rattus norvegicus. Put plainly: Adjuvant-induced arthritis was determined for a dose of 75 mg/kg intraperitoneal administration; 28/78. Type of data set: functional. Particulars: ip. Put shortly: as §4
Data set [15] deals with Mus musculus. The data set is described as follows: The compound was evaluated for the mouse active Arthus (MAA) reaction activity expressed as inhibitory dose after ip administration. Type of data set: functional. Particulars: read-out: ID50 (the source's name). The gist of the method:
as §1

The nature of data set [16]: Acute toxicity as LD50 value was determined in mice administered intraperitoneally. Particulars: mouse, in vivo, ip. The data set is classed as organism-based.
The test system of data set [17] is Rattus norvegicus. Put plainly: Adjuvant-induced arthritis was determined for a dose of 150 mg/kg administered orally; 17/0. Particulars: po. Type of data set: functional. Put shortly: as §4
Data set [18] deals with Rattus norvegicus. The data set is described as follows: Carrageenan-induced edema was determined after oral administration. Particulars: read-out: ID50 (the source's name). The data set is classed as functional. Put shortly: as §3
(In general: Carrageenan injected into the paw causes an acute inflammation.)

Data set [19] deals with Rattus norvegicus. The data set is described as follows: Adjuvant-induced arthritis was determined for a dose of 150 mg/kg administered intraperitoneally; 16/72. Type of data set: functional. Particulars: ip, route intraperitoneal. The gist of the method: as §4
The test system of data set [20] is Mus musculus. The data set is described as follows: The compound was evaluated for the mouse active Arthus (MAA) reaction activity expressed as inhibitory dose after oral administration. Type of data set: functional. Particulars: read-out: ID50 (the source's name). The gist of the method:
as §1

Data set [21] can be described thus: Acute toxicity as LD50 value was determined in mice administered orally. The data set is classed as organism-based. Particulars: mouse, in vivo, po.
Data set [22] relates to Mus musculus. Put plainly: Inhibition of Mouse active Arthus (MAA) reaction activity was determined for peroral dose of 300 mg/kg in mouse; 21-30%. The data set is classed as functional. Particulars: route oral.
In data set [23] the test system is Cavia porcellus. The data set is described as follows: Tested in delayed hypersensitivity skin reaction (DHSR) after subcutaneous administration, activity reported as percent inhibition of erythema/induration of lesion; 3/10. Type of data set: functional. The gist of the method:
as §2

Data set [24] concerns Mus musculus. The data set is described as follows: The compound was evaluated for the mouse active Arthus (MAA) reaction activity for peroral dose of 300 mg/kg in mouse; 31-40%. The data set is classed as functional. Particulars: route oral. Put shortly: as §1
Data set [25] has as its system Cavia porcellus. Put plainly: Tested in delayed hypersensitivity skin reaction (DHSR) after subcutaneous administration, activity reported as percent inhibition of erythema/induration of lesion; 7/6. The data set is classed as functional. The gist of the method: as §2
Data set [26] concerns Cavia porcellus. Put plainly: Tested in delayed hypersensitivity skin reaction (DHSR) after subcutaneous administration, activity reported as percent inhibition of erythema/induration of lesion; 15/0. Type of data set: functional.
Data set [27] relates to Cavia porcellus. Put plainly: Tested in delayed hypersensitivity skin reaction (DHSR) after subcutaneous administration, activity reported as percent inhibition of erythema/induration of lesion; 8/11. The data set is classed as functional. The gist of the method:
as §2

In data set [28] the test system is Cavia porcellus. The data set is described as follows: Tested in delayed hypersensitivity skin reaction (DHSR) after subcutaneous administration, activity reported as percent inhibition of erythema/induration of lesion; 22/51. Type of data set: functional.
Data set [29] has as its system Cavia porcellus. Put plainly: Tested in delayed hypersensitivity skin reaction (DHSR) after subcutaneous administration, activity reported as percent inhibition of erythema/induration of lesion; 9/30. The data set is classed as functional. Put shortly: as §2
Data set [30] relates to Mus musculus. The data set is described as follows: Inhibition of Mouse active Arthus (MAA) reaction activity was determined for an ip dose of 150 mg/kg in mouse; 21-30%. The data set is classed as functional. Particulars: route intraperitoneal.

In the data set with Cavia porcellus [1], `CSc1ccc(/C=C2\CSCC3C2=NN(C(C)=O)C3c2ccc(SC)cc2)cc1` (centres undefined) had an Activity of 2. Also, in the data set with Mus musculus [2], 150 mg/kg produced 31% inhibition in vivo.

As to `CCCCN1N=C2/C(=C/c3cccnc3)CSCC2C1c1cccnc1` (centres undefined), the inhibition in vivo (usually the drop in the measured response relative to a control, in per cent) at 150 mg/kg with Mus musculus [3] is under 20%. This compound also registered an Activity in the data set with Cavia porcellus [4] of 6.

With `CC(=O)N1N=C2/C(=C/c3ccccc3)CS(=O)(=O)CC2C1c1ccccc1` (centres undefined), in the data set with Mus musculus [5], the inhibition in vivo at 150 mg/kg is 41%. The Activity in the data set with Cavia porcellus [6] was 8.

Turning to `CCCn1nc(-c2ccc(C)cc2)c2c1/C(=C/c1ccc(C)cc1)CSC2`, the Activity in the data set on Cavia porcellus [7] is on record as 15. In the data set with Mus musculus [8], this compound displayed an inhibition in vivo at 150 mg/kg of 31%.

As for `Cc1ccc(/C=C2\CS(=O)(=O)CC3C2=NN(CCc2ccccc2)C3c2ccc(C)cc2)cc1` (centres undefined), the Activity in the data set with Cavia porcellus [9] is given as 10.

Compound `CCCN1N=C2/C(=C/c3ccc(C)cc3)CS(=O)(=O)CC2C1c1ccc(C)cc1` (centres undefined) came in with an Activity in the data set on Cavia porcellus [10] of 13. Also, the results for the inhibition in vivo at 150 mg/kg with Mus musculus [5], in the data set on Rattus norvegicus [17] and with Rattus norvegicus [19] were 41%, 17% and 16%, respectively. For the same compound, the ED50 in the data set with Rattus norvegicus [11] is 84 mg/kg; in the data set with Mus musculus [15], 140 mg/kg; with Rattus norvegicus [18], 250 mg/kg; with Mus musculus [20], over 600 mg/kg. The selectivity ratio in data set [12] is 24. In addition, the inhibition in vivo at 75 mg/kg in the data set with Rattus norvegicus [13] was found to be 1%; in the data set with Rattus norvegicus [14], 28%. Besides, the LD50 (usually the dose at which mortality reaches 50%) in data set [16] is 3400 mg/kg; in data set [21], over 4000 mg/kg.

Compound `CCCN1N=C2/C(=C/c3ccccc3)CS(=O)(=O)CC2C1c1ccccc1` (centres undefined) displayed an inhibition in vivo at 150 mg/kg in the data set on Mus musculus [5] of 41%. Besides, the inhibition in vivo at 300 mg/kg with Mus musculus [22] worked out at 21%. This compound also returned an Activity in the data set on Cavia porcellus [23] of 3.

`CN1CCN(CCCN2N=C3/C(=C/c4ccccc4)CS(=O)(=O)CC3C2c2ccccc2)CC1.O=C(O)/C=C\C(=O)O` (centres undefined): in the data set on Mus musculus [24], testing at 300 mg/kg gave an inhibition in vivo of 31%. This compound also displayed an Activity in the data set on Cavia porcellus [25] of 7. In the data set with Mus musculus [3], this compound registered an inhibition in vivo at 150 mg/kg of over 60%.

In the data set on Cavia porcellus [26], `CC(C)(C)c1ccc(/C=C2\CS(=O)(=O)CC3C2=NN(CC2CC2)C3c2ccc(C(C)(C)C)cc2)cc1` (centres undefined) yielded an Activity of 15.

As for `CCCN1N=C2/C(=C/c3cccc(C(F)(F)F)c3)CS(=O)(=O)CC2C1c1cccc(C(F)(F)F)c1` (centres undefined), 150 mg/kg produced 41% inhibition in vivo with Mus musculus [5]. In addition, the Activity with Cavia porcellus [27] is listed as 8.

With `CN1CCN(CCCN2N=C3/C(=C/c4ccccc4)COCC3C2c2ccccc2)CC1` (centres undefined), the Activity in the data set with Cavia porcellus [28] is given as 22.

For `CCCN1N=C2/C(=C/c3ccccc3)COCC2C1c1ccccc1` (centres undefined), the Activity in the data set with Cavia porcellus [29] came to 9. Besides, testing at 150 mg/kg in the data set on Mus musculus [30] gave an inhibition in vivo of 21%.
